Assay results as given in PMC6682128 (ACS Omega, 2019).

Columns and labels:
[1] = Cytotoxicity assay; assay type: cell-based; details: human
Summary of the method: (§1)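 Replicon cells (Huh5-2, Huh7.5-3a or Huh7.5-4a) were seeded at 10^4 per well and grown 24 h in complete DMEM. They were then exposed for three days to serial dilutions of test compound or DMSO solvent. Lysates were assayed for ATP by chemiluminescence, normalised to Bradford total protein. CC50 was obtained by nonlinear regression against log concentration.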

[2] = tested on: HCV genotype 1b (strain Con1) replicon; assay: HCV genotype 1b replicon luciferase assay in Huh5-2 cells; assay type: cell-based, Hepatitis C virus; details: EC50 comparison
[3] = tested on: Huh7.5-4a (ED43) replicon cells; assay: Cytotoxicity assay; assay type: cell-based, human; details: ATP levels
Summary of the method: as §1

[4] = Cytotoxicity assay; assay type: cell-based; details: human, Huh7.5-3a (S52) replicon cells
Summary of the method: as §1

[5] = tested on: HCV NS5A (Con1); assay type: cell-based, Hepatitis C virus; details: Huh5-2 cells; for cell viability (nuclei staining with propidium iodide): 0.5 and 0.05 nM; for NS5A protein levels by indirect immunofluorescence: highest compound concentration used (0.5 nM)
[6] = tested on: HCV genotype 1b (+) strand RNA; assay: HCV RNA quantification by RT-qPCR in Huh5-2 replicon cells; assay type: cell-based, Hepatitis C virus; details: 0.05 nM compound, Huh5-2 cells, normalized to YWHAZ

Structure (SMILES): COC(=O)N[C@H](CC(C)C)C(=O)N1CCC[C@H]1C(=O)Nc1cccc(C#CC#Cc2cccc(NC(=O)[C@@H]3CCCN3C(=O)[C@@H](CC(C)C)NC(=O)OC)c2)c1 [2p, Dimethyl((2R,2′R)-((2S,2′S)-(((buta-1,3-diyne-1,4-diylbis(3,1-phenylene))bis(azanediyl))bis(carbonyl))bis(pyrrolidine-2,1-diyl))bis(4-methyl-1-oxopentane-1,2-diyl))dicarbamate]
- CC50 at 3 days [1]: > 200 µM
- fold more active than 2o [2]: about 3 × 10^5 fold
- CC50, genotype 4a (ED43) [3]: >200 000 nM
- CC50 at 3 days [4]: > 200 µM

Structure (SMILES): CC(C)[C@H](NC(=O)OCc1ccccc1)C(=O)N1CCC[C@H]1C(=O)Nc1ccc(C#CC#Cc2ccc(NC(=O)[C@@H]3CCCN3C(=O)[C@@H](NC(=O)OCc3ccccc3)C(C)C)cc2)cc1 [1e, Dibenzyl((2S,2′S)-((2S,2′S)-(((buta-1,3-diyne-1,4-diylbis(4,1-phenylene))bis(azanediyl))bis(carbonyl))bis(pyrrolidine-2,1-diyl))bis(3-methyl-1-oxobutane-1,2-diyl))dicarbamate]
- CC50 at 3 days [1]: > 20 µM
- fold less active than compound 1b [2]: 28 fold

Structure (SMILES): CC(C)[C@H](NC(=O)OCc1ccccc1)C(=O)N1CCC[C@H]1C(=O)Nc1cccc(C#CC#Cc2cccc(NC(=O)[C@@H]3CCCN3C(=O)[C@@H](NC(=O)OCc3ccccc3)C(C)C)c2)c1 [2e, Dibenzyl((2S,2′S)-((2S,2′S)-(((buta-1,3-diyne-1,4-diylbis(3,1-phenylene))bis(azanediyl))bis(carbonyl))bis(pyrrolidine-2,1-diyl))bis(3-methyl-1-oxobutane-1,2-diyl))dicarbamate]
- CC50 at 3 days [1]: > 10 µM
- fold less active than 2b [2]: 22 fold

Structure (SMILES): CCOC(=O)N[C@H](C(=O)N1CCC[C@H]1C(=O)Nc1ccc(C#CC#Cc2ccc(NC(=O)[C@@H]3CCCN3C(=O)[C@@H](NC(=O)OCC)C(C)C)cc2)cc1)C(C)C [1b, Diethyl((2S,2′S)-((2S,2′S)-(((buta-1,3-diyne-1,4-diylbis(4,1-phenylene))bis(azanediyl))bis(carbonyl))bis(pyrrolidine-2,1-diyl))bis(3-methyl-1-oxobutane-1,2-diyl))dicarbamate]
- CC50 at 3 days [1]: 2.58 µM
- fold more active than compound 1n [2]: 3 fold

Structure (SMILES): CCOC(=O)N[C@H](CC(C)C)C(=O)N1CCC[C@H]1C(=O)Nc1cccc(C#CC#Cc2cccc(NC(=O)[C@@H]3CCCN3C(=O)[C@@H](CC(C)C)NC(=O)OCC)c2)c1 [2q, Diethyl((2R,2′R)-((2S,2′S)-(((buta-1,3-diyne-1,4-diylbis(3,1-phenylene))bis(azanediyl))bis(carbonyl))bis(pyrrolidine-2,1-diyl))bis(4-methyl-1-oxopentane-1,2-diyl))dicarbamate]
- cell viability (nuclei staining with propidium iodide) [5]: not affected
- NS5A protein levels by indirect immunofluorescence [5]: almost undetectable levels
- CC50 at 3 days [1]: > 200 µM
- HCV RNA replication reduced to (relative to control) [6]: 56%
- CC50, genotype 4a (ED43) [3]: >200 000 nM
- CC50 at 3 days [4]: > 200 µM

Structure (SMILES): CCOC(=O)N[C@@H](CC(C)C)C(=O)N1CCC[C@H]1C(=O)Nc1cccc(C#CC#Cc2cccc(NC(=O)[C@@H]3CCCN3C(=O)[C@H](CC(C)C)NC(=O)OCC)c2)c1 [2f, Diethyl((2S,2′S)-((2S,2′S)-(((buta-1,3-diyne-1,4-diylbis(3,1-phenylene))bis(azanediyl))bis(carbonyl))bis(pyrrolidine-2,1-diyl))bis(4-methyl-1-oxopentane-1,2-diyl))dicarbamate]
- cell viability (nuclei staining with propidium iodide) [5]: not affected
- NS5A protein levels by indirect immunofluorescence [5]: almost undetectable levels
- CC50 at 3 days [1]: > 200 µM
- HCV RNA replication reduced to (relative to control) [6]: ~90%
- CC50, genotype 4a (ED43) [3]: >200 000 nM
- CC50 at 3 days [4]: > 200 µM

Structure (SMILES): COC(=O)N[C@H](C(=O)N1CCC[C@H]1C(=O)Nc1cccc(C#CC#Cc2cccc(NC(=O)[C@@H]3CCCN3C(=O)[C@@H](NC(=O)OC)C(C)C)c2)c1)C(C)C [2a, Dimethyl((2S,2′S)-((2S,2′S)-(((buta-1,3-diyne-1,4-diylbis(3,1-phenylene))bis(azanediyl))bis(carbonyl))bis(pyrrolidine-2,1-diyl))bis(3-methyl-1-oxobutane-1,2-diyl))dicarbamate]
- CC50 at 3 days [1]: > 200 µM
- CC50, genotype 4a (ED43) [3]: >200 000 nM
- CC50 at 3 days [4]: > 200 µM

Structure (SMILES): COC(=O)N[C@H](C(=O)N1CCC[C@H]1c1nc(-c2ccc(-c3ccc(-c4c[nH]c([C@@H]5CCCN5C(=O)[C@@H](NC(=O)OC)C(C)C)n4)cc3)cc2)c[nH]1)C(C)C [daclatasvir, reference compound]
- CC50 at 3 days [1]: 17.7 µM
- CC50, genotype 4a (ED43) [3]: 17 700 nM
- CC50 at 3 days [4]: 17.7 µM

Structure (SMILES): CCOC(=O)N[C@H](C(=O)N1CCC[C@H]1C(=O)Nc1cccc(C#CC#Cc2cccc(NC(=O)[C@@H]3CCCN3C(=O)[C@@H](NC(=O)OCC)C(C)C)c2)c1)C(C)C [2b, Diethyl((2S,2′S)-((2S,2′S)-(((buta-1,3-diyne-1,4-diylbis(3,1-phenylene))bis(azanediyl))bis(carbonyl))bis(pyrrolidine-2,1-diyl))bis(3-methyl-1-oxobutane-1,2-diyl))dicarbamate]
- CC50 at 3 days [1]: > 200 µM

Structure (SMILES): CCOC(=O)N[C@@H](C(=O)N1CCC[C@@H]1C(=O)Nc1ccc(C#CC#Cc2ccc(NC(=O)[C@H]3CCCN3C(=O)[C@H](NC(=O)OCC)C(C)C)cc2)cc1)C(C)C [1k, Diethyl((2R,2′R)-((2R,2′R)-(((buta-1,3-diyne-1,4-diylbis(4,1-phenylene))bis(azanediyl))bis(carbonyl))bis(pyrrolidine-2,1-diyl))bis(3-methyl-1-oxobutane-1,2-diyl))dicarbamate]
- CC50 at 3 days [1]: > 10 µM

Structure (SMILES): CCOC(=O)N[C@@H](C(=O)N1CCC[C@H]1C(=O)Nc1ccc(C#CC#Cc2ccc(NC(=O)[C@@H]3CCCN3C(=O)[C@H](NC(=O)OCC)C(C)C)cc2)cc1)C(C)C [1n, Diethyl((2R,2′R)-((2S,2′S)-(((buta-1,3-diyne-1,4-diylbis(4,1-phenylene))bis(azanediyl))bis(carbonyl))bis(pyrrolidine-2,1-diyl))bis(3-methyl-1-oxobutane-1,2-diyl))dicarbamate]
- CC50 at 3 days [1]: 70.6 µM

Structure (SMILES): CC(C)C[C@H](NC(=O)OCc1ccccc1)C(=O)N1CCC[C@H]1C(=O)Nc1ccc(C#CC#Cc2ccc(NC(=O)[C@@H]3CCCN3C(=O)[C@H](CC(C)C)NC(=O)OCc3ccccc3)cc2)cc1 [1o, Dibenzyl((2S,2′S)-((2S,2′S)-(((buta-1,3-diyne-1,4-diylbis(4,1-phenylene))bis(azanediyl))bis(carbonyl))bis(pyrrolidine-2,1-diyl))bis(4-methyl-1-oxopentane-1,2-diyl))dicarbamate]
- CC50 at 3 days [1]: > 10 µM

Structure (SMILES): CCOC(=O)N[C@@H](C(=O)N1CCC[C@H]1C(=O)Nc1cccc(C#CC#Cc2cccc(NC(=O)[C@@H]3CCCN3C(=O)[C@H](NC(=O)OCC)C(C)C)c2)c1)C(C)C [2n, Diethyl((2R,2′R)-((2S,2′S)-(((buta-1,3-diyne-1,4-diylbis(3,1-phenylene))bis(azanediyl))bis(carbonyl))bis(pyrrolidine-2,1-diyl))bis(3-methyl-1-oxobutane-1,2-diyl))dicarbamate]
- CC50 at 3 days [1]: > 20 µM
- fold more active than 2b [2]: about 6 fold
